Measurements from different studies.
Compare with care: the assays were run in different laboratories.

NCc1cc2c(cc1F)C(=O)N(C1CCC(=O)NC1=O)C2 (stereo not drawn)  concentration (male CD-1 mouse, plasma; intravenous, 1 mg/kg, 4 h): 2.8 ng/mL
Fc1ccc(Oc2ccc(Nc3ccc4ncc(OCC5CCNCC5)nc4c3)cc2)cc1  concentration (SCID mouse, plasma; intraperitoneal, 50 mg/kg, 24 h): 1700 nM
CC(C)n1ncc2c(C(=O)NCC3(C)CNC3)cc(C3CC3)nc21  concentration (female BALB/c mouse, plasma; intraperitoneal, 50 mg/kg, 1 h): 2660 ng/mL
Cc1nc2ccc(OCc3ccc(C(F)(F)F)cc3)cc2[nH]1  concentration (male BALB/c mouse, brain; oral, 10 mg/kg, 4 h): 2000 ng/g
Cc1ccc2c(c1)C(=O)[C@]1(O)CCN(c3ccc4nc(C)ccc4c3)C1=N2  concentration (mouse, plasma; subcutaneous, 10 mg/kg, 30 min): 2500 nM
O=C1CCC(N2Cc3cc(CO)c(F)cc3C2=O)C(=O)N1 (stereo not drawn)  concentration (male CD-1 mouse, plasma; intravenous, 1 mg/kg, 4 h): 1.7 ng/mL
CN(C)C(=O)c1cc2cnc(Nc3ccc(-c4ccc5c(=O)cc(N6CCOCC6)oc5c4)cc3)nc2n1C1CCCC1  concentration (BALB/c mouse, brain; oral, 20 mg/kg, 24 h, single dose): 5.3 ng/g
CC(C)c1cc(C(=O)NCCN)c2cnn(C(C)C)c2n1  concentration (female BALB/c mouse, plasma; intraperitoneal, 50 mg/kg, 15 min): 2010 ng/mL
O=Cc1cc2c(cc1F)C(=O)N(C1CCC(=O)NC1=O)C2 (stereo not drawn)  concentration (male CD-1 mouse, plasma; intravenous, 1 mg/kg, 1.02 min): 17.2 ng/mL
CC1(C)NC(=O)N(c2ccc(F)c(Br)c2)C1=O  concentration (male Swiss mouse, plasma; oral, 100 mg/kg, 1 h): 29700 ng/mL
CCOC(=O)c1c(NC(=O)CNC(C)C)sc2c1CCCCC2  concentration (male mouse, brain; intraperitoneal, 100 mg/kg, 30 min): 15800 ng/g
CC1(C)NC(=O)N(c2ccc(F)c(S(C)(=O)=O)c2)C1=O  concentration (male Swiss mouse, plasma; oral, 100 mg/kg, 48 h): 20 ng/mL
OCc1nc2ccc(NCc3ccc(C(F)(F)F)cc3)cc2[nH]1  concentration (male BALB/c mouse, brain; oral, 10 mg/kg, 6 h): 227 ng/g
CC(C)(C)S(=O)(=O)c1cc2c(Nc3ccc4scnc4c3)ncnc2cc1OCCOP(=O)(O)O  concentration (BALB/c mouse, plasma; oral, 10 mg/kg, 2 h): 145 ng/mL
O=C1CCC(N2Cc3cc(C4CCN(Cc5ccccc5)CC4)ccc3C2=O)C(=O)N1 (stereo not drawn)  concentration (male CD-1 mouse, plasma; oral, 3 mg/kg, 1 h): 235 ng/mL
